Laboratory results from ChEMBL document CHEMBL4152367, “Discovery of a Potent Thiazolidine Free Fatty Acid Receptor 2 Agonist with Favorable Pharmacokinetic Properties” (J Med Chem, 2018).
Calls of active or inactive are those of the source. No cut-off for these calls is given here.

Tests used:
[1] = molecular target: T1, Free fatty acid receptor 3 (Homo sapiens) (UniProt O14843); experiment: Agonist activity at FFA3R (unknown origin) up to 100 uM; format: functional
T1 sequence (whole entry): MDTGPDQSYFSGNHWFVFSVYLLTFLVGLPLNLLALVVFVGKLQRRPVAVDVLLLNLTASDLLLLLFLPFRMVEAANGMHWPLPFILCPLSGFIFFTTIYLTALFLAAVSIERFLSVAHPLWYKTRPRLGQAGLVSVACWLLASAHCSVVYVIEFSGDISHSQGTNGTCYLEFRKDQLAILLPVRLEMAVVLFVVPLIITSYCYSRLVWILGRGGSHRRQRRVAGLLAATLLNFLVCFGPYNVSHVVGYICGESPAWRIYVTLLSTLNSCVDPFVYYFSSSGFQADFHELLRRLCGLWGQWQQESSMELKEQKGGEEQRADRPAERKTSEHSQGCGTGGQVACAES

[2] = molecular target: T2, Peroxisome proliferator-activated receptor gamma (Homo sapiens) (UniProt P37231); experiment: Agonist activity at human PPARgamma expressed in Escherichia coli assessed as induction of calcium flux at 10 uM by fluorimetry
T2 sequence (whole entry): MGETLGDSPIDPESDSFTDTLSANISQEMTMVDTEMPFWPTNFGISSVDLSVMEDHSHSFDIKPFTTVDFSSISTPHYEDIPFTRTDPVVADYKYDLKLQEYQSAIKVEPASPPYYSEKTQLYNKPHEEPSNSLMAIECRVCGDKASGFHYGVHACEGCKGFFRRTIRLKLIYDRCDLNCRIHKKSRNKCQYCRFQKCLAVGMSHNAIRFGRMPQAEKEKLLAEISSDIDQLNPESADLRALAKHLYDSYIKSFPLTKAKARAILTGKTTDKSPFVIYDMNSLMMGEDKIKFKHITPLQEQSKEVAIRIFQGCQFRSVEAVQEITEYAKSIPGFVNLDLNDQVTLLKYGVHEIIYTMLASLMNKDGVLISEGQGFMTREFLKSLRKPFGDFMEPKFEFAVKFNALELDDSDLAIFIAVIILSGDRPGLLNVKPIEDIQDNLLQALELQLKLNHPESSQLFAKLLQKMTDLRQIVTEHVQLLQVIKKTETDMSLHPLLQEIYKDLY

[3] = molecular target: T3, Peroxisome proliferator-activated receptor delta (Homo sapiens) (UniProt Q03181); experiment: Agonist activity at human PPARdelta expressed in Escherichia coli assessed as induction of calcium flux at 10 uM by fluorimetry
T3 sequence (whole entry): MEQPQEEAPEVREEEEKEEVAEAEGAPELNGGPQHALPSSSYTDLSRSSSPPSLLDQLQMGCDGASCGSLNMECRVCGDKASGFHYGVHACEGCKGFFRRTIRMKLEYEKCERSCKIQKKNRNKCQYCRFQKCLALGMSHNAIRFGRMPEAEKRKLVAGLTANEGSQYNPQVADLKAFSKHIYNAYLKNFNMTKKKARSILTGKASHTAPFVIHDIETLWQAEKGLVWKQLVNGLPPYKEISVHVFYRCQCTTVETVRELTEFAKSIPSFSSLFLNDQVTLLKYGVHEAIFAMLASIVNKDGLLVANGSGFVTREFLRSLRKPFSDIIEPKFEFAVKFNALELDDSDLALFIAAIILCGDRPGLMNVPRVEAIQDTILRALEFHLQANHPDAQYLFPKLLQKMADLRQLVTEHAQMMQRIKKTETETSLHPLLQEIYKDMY

[4] = molecular target: T3, Peroxisome proliferator-activated receptor delta (Homo sapiens); experiment: Antagonist activity at human PPARdelta expressed in Escherichia coli assessed as inhibition of GW0742-induced calcium flux at 10 uM by fluorimetry
[5] = molecular target: T4, Oxysterols receptor LXR-beta (Homo sapiens) (UniProt P55055); experiment: Agonist activity at human LXRbeta expressed in Escherichia coli assessed as induction of calcium flux at 10 uM by fluorimetry
T4 sequence (whole entry): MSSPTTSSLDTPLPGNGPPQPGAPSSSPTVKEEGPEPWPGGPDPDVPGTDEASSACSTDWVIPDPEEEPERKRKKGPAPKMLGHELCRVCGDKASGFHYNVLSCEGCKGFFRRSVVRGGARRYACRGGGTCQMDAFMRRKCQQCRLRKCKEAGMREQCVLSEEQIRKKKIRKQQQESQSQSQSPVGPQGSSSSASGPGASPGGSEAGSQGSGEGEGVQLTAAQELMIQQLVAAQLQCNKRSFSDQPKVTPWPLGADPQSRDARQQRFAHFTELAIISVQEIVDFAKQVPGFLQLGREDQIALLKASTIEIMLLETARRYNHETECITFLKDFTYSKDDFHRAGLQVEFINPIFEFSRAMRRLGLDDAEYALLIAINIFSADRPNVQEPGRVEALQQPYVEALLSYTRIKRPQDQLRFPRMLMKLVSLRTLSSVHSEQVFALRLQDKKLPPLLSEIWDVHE

[6] = Chemical stability of the compound in PBS buffer at 37 degC after 3 weeks; format: physicochemical; details: read-out: Stability
Outline: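 Chemical stability: 50 µM compound (diluted from 10 mM DMSO stock) in 10 mM phosphate buffer, pH 7.4, shaken at 37 °C; sampled at intervals over 3 weeks. Remaining compound by HPLC peak area relative to the 0 time point; duplicate runs, each injected twice.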

[7] = AUC (0 to infinity) in Balb/c mouse at 5 mg/kg, iv by HPLC-MS/MS analysis; format: ADME, organism-based; design: dose 5 mg/kg, time infinity, route intravenous; details: in vivo
Outline: (§1)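 Balb/c mice dosed at 5 mg/kg iv or 10 mg/kg po. Plasma concentrations over time used to derive t1/2, AUC0–∞, Vd and total clearance (iv), and tmax, Cmax, AUC0–∞ and oral bioavailability (po).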

[8] = Tmax in Balb/c mouse at 10 mg/kg, po by HPLC-MS/MS analysis; format: ADME, organism-based; details: in vivo; outline: as §1
[9] = AUC (0 to infinity) in Balb/c mouse at 10 mg/kg, po by HPLC-MS/MS analysis; format: ADME, organism-based; design: dose 10 mg/kg, route oral, time infinity; details: in vivo; outline: as §1
[10] = Clearance in Balb/c mouse primary hepatocytes per million cells after 2 hrs by LC-MS/MS analysis; format: ADME, cell-based, Hepatocyte; details: read-out: CLH
[11] = AUC (0 to infinity) in Balb/c mouse at 5 mg/kg, ip by HPLC-MS/MS analysis; format: ADME, organism-based; design: dose 5 mg/kg, time infinity, route intraperitoneal; details: in vivo
[12] = Half life in Balb/c mouse at 5 mg/kg, ip by HPLC-MS/MS analysis; format: ADME, organism-based; details: in vivo

In the case of `Cc1noc(C)c1-c1ccc(C(=O)N2[C@@H](c3ccccc3Cl)SC[C@H]2C(=O)O)cc1`, the Activity [1] is reported as “inactive”, the Activity [2] is reported as “inactive” and the Activity [3] is reported as “inactive”. For the same molecule, the inhibition [4] was “inactive”, the Activity [5] was “inactive” and the remaining at […] [6] was 97.6%. For the same molecule, the AUC(0-inf) [7] was 4100 ng·h/mL, the Tmax [8] was 15 min and the AUC(0-inf) [9] was 2600 ng·h/mL. It also gave a hepatocyte CLint [10] of under 8 µL/min/1e6 cells, an AUC(0-inf) [11] of 1010 ng·h/mL and a half-life [12] of 82 min.
